In ChEMBL document CHEMBL3632606, “Structural Optimization of Indole Derivatives Acting at Colchicine Binding Site as Potential Anticancer Agents” (ACS Med Chem Lett, 2015):
Active and inactive are the calls of the source. The rule behind the calls is not given here.

Legend:
[1] = Half life in human liver microsomes at 2 uM by LC-MS/MS analysis; type: ADME
[2] = system: LNCaP; experiment: Cytotoxicity against human LNCAP cells after 48 hrs by MTS assay; type: functional, cell-based
[3] = system: PC-3; experiment: Cytotoxicity against human PC3 cells after 48 hrs by MTS assay; type: functional, cell-based; conditions: PC-3, 48 h
[4] = system: A-375; experiment: Cytotoxicity against human A375 cells after 48 hrs by MTS assay; type: functional, cell-based; conditions: A-375, 48 h
[5] = system: M14; experiment: Cytotoxicity against human M14 cells after 48 hrs by MTS assay; type: functional, cell-based; conditions: M14, 48 h
[6] = Lipophilicity, log P of the compound; type: physicochemical; conditions: octanol/water
[7] = system: DU-145; experiment: Cytotoxicity against human DU145 cells after 48 hrs by MTS assay; type: functional, cell-based; conditions: DU-145, 48 h
[8] = Cytotoxicity against human WM164 cells after 48 hrs by MTS assay; type: functional, cell-based; conditions: WM164, 48 h
[9] = Half life in mouse liver microsomes at 2 uM by LC-MS/MS analysis; type: ADME
[10] = Cytotoxicity against human PPC1 cells after 48 hrs by MTS assay; type: functional, cell-based; conditions: PPC-1, 48 h
[11] = system: DU-145; experiment: Cytotoxicity against human paclitaxel-resistant DU145 cells after 48 hrs by MTS assay; type: functional, cell-based; conditions: DU-145, 48 h
[12] = Cytotoxicity against human M14/LCC6R1 cells after 48 hrs by MTS assay; type: functional, cell-based; conditions: M14/LCC6R1, 48 h
[13] = system: PC-3; experiment: Cytotoxicity against human paclitaxel-resistant PC3 cells after 48 hrs by MTS assay; type: functional, cell-based; conditions: PC-3, 48 h
[14] = system: A-375; experiment: Cell cycle arrest in human A375 cells at 10 nM after 24 hrs using propidium iodide staining by flow cytometry analysis; type: functional, cell-based
In short: (§1)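 Cells treated with test agents for 24 h, then cell cycle distribution measured by flow cytometry; G2/M fraction compared with a vehicle-treated control group; N = 3.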

[15] = system: PC-3; experiment: Cell cycle arrest in human PC3 cells assessed as accumulation at G2/M phase at 10 nM after 24 hrs using propidium iodide staining by flow cytometry analysis; type: functional, cell-based; in short: as §1
[16] = system: A-375; experiment: Cell cycle arrest in human A375 cells assessed as accumulation at G2/M phase at 50 nM after 24 hrs using propidium iodide staining by flow cytometry analysis (reference value: 4 +/- 0.5%); type: functional; in short: as §1
[17] = target: Tubulin (Sus scrofa) (UniProt P02554+P02550); experiment: Inhibition of porcine tubulin polymerization measured every 1 min for 60 mins; type: protein assay
Sequence of Tubulin (Sus scrofa) (P02550 whole entry, looked up): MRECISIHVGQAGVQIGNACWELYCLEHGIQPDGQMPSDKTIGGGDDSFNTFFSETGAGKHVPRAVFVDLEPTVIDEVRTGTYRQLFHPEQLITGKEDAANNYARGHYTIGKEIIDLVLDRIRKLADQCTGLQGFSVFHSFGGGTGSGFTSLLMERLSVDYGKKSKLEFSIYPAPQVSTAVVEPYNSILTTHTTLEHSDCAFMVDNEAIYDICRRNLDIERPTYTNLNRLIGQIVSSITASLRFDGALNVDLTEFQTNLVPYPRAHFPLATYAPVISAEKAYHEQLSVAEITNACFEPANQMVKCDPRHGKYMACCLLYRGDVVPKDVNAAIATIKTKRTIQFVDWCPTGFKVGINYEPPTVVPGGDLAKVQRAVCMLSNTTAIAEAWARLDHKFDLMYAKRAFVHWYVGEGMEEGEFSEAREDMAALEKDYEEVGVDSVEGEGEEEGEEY
Sequence of Tubulin (Sus scrofa) (P02554 whole entry, looked up): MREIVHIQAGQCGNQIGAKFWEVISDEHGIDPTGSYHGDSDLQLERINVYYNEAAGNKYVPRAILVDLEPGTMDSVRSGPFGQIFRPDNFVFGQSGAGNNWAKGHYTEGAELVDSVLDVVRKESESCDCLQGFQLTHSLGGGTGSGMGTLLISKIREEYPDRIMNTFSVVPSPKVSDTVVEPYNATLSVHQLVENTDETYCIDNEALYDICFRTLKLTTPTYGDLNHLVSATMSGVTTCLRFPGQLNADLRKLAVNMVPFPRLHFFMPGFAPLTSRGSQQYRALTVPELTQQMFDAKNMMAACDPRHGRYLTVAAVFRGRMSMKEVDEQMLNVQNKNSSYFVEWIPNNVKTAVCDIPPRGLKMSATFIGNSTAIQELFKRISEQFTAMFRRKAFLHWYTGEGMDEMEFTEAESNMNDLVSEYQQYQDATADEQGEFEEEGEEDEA
In short: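 In vitro microtubule polymerization run with test agents at 5 or 10 μM. Vehicle, paclitaxel (5 μM) and colchicine (5 μM) were run as controls under the same conditions. Curves are from a representative experiment.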

Compound	half-life at 2 µM [1] [min]	IC50 [2] [µM]	IC50 [3] [µM]	IC50 [4] [µM]	IC50 [5] [µM]	logP [6]	IC50 [7] [µM]	IC50 [8] [µM]	half-life at 2 µM [9] [min]	IC50 [10] [µM]	IC50 [11] [µM]	IC50 [12] [µM]	IC50 [13] [µM]	Activity [14]	Activity [15]	Activity [16] [%]	inhibition [17]
COc1cc(-c2nccc3ccc(-c4ccc5[nH]ccc5c4)cc23)cc(OC)c1OC	38.9	0.081	0.064	0.929	0.074	4.63	0.092	0.227	2.1	0.061	–	–	–	–	–	–	–
COc1cc(-c2nccc3[nH]c(-c4cccc5c4ccn5S(=O)(=O)c4ccccc4)nc23)cc(OC)c1OC	–	–	0.956	0.263	0.67	–	0.406	–	–	–	0.325	0.73	0.57	–	–	–	–
Fc1ccc(-c2ccc3ccnc(-c4ccc(F)cc4)c3c2)cc1	–	> 30	> 30	> 30	> 30	–	> 30	> 30	–	> 30	–	–	–	–	–	–	–
COc1cc(-c2nccc3[nH]c(-c4cc5ccccc5[nH]4)nc23)cc(OC)c1OC	–	–	0.17	0.175	0.164	–	1.7	–	–	–	2.04	0.191	0.12	–	–	–	–
COc1cc(-c2nccc3[nH]c(-c4cccc5[nH]ccc45)nc23)cc(OC)c1OC	33.1	–	0.007	0.003	0.014	–	0.014	–	10.5	–	0.017	0.025	0.012	inactive	Active	42	Dose-dependent effect
COc1cc(-c2nccc3[nH]c(-c4cccc5cc[nH]c45)nc23)cc(OC)c1OC	–	–	0.043	0.024	0.028	–	0.177	–	–	–	> 30	0.053	0.065	–	–	–	–
c1cc2ccc(-c3ccc4[nH]ccc4c3)cc2c(-c2ccc3[nH]ccc3c2)n1	–	0.098	0.072	0.093	0.111	–	0.113	0.147	–	0.048	–	–	–	–	–	–	–
COc1cc(-c2nccc3c2NC(c2cccc4cc[nH]c24)N3)cc(OC)c1OC (stereo not drawn)	–	–	1.24	0.984	1.06	–	2.54	–	–	–	3.66	0.975	0.689	–	–	–	–
COc1cc(-c2nccc3[nH]c(-c4ccc5cc[nH]c5c4)nc23)cc(OC)c1OC	56.3	–	0.008	0.003	0.016	–	0.012	–	27.7	–	0.012	0.053	0.013	inactive	Active	65.9	Dose-dependent effect
COc1cc(C(=O)c2cccc(-c3cc4ccccc4[nH]3)c2)cc(OC)c1OC	24	–	0.0282	–	–	4.14	–	–	–	–	–	–	–	–	–	–	–
COc1cc(-c2nccc3[nH]c(-c4c[nH]c5ccccc45)nc23)cc(OC)c1OC	–	–	0.027	0.016	0.026	–	0.222	–	–	–	0.074	0.088	0.007	–	–	–	–
Fc1ccc(-c2nccc3ccc(-c4ccc5[nH]ccc5c4)cc23)cc1	30.7	0.038	0.026	0.066	0.049	–	0.047	0.033	2	0.028	–	–	–	–	–	–	–
COc1cc(-c2ccc3ccnc(-c4cc(OC)c(OC)c(OC)c4)c3c2)cc(OC)c1OC	–	–	–	10.7	9.74	–	–	6.67	–	–	–	–	–	–	–	–	–
COc1cc(-c2nccc3[nH]c(-c4cccc5ccn(S(=O)(=O)c6ccccc6)c45)nc23)cc(OC)c1OC	–	–	0.623	0.551	0.471	–	1.03	–	–	–	> 30	0.545	0.525	–	–	–	–
O=S(=O)(c1ccccc1)n1ccc2c(-c3nc4c(Br)nccc4[nH]3)cccc21	–	–	> 30	> 30	> 30	–	> 30	–	–	–	> 30	> 30	> 30	–	–	–	–
COc1cc(-c2nccc3[nH]c(-c4ccc5[nH]ccc5c4)nc23)cc(OC)c1OC	45.4	–	0.027	0.022	0.053	–	0.121	–	16.1	–	0.164	0.116	0.034	–	–	–	–
